Assay results collected from several papers.
Each line is one published result; the experiments were not run side by side.
Target: Cyclin-dependent kinase 14 (CDK14, Homo sapiens, UniProt O94921)

O=C(Nc1c[nH]nc1C(=O)NC1CCNCC1)c1cc(F)cc(F)c1 — remaining binding (binding, competition with immobilised ligand; 1 µM): 99%
Cc1nc(C2CCN(C(=O)c3ccc(OC(F)(F)F)cc3N)CC2)c2ncc(N3CCN(C)CC3)cc2n1 — remaining binding (cell-free assay, competition with immobilised ligand; 1 µM): 100%
CN(CCCC(F)(F)F)c1nccc(-c2cnn3ncccc23)n1 — remaining binding (binding; 1 µM): 93%
O=C(c1ccc(Nc2nccc(-c3cc4ccccc4s3)n2)cc1)N1CCC(N2CCCC2)CC1 — remaining binding (binding, competition with immobilised ligand; 1 µM): 100%
N[C@@H]1CCN(c2nccc(-c3cnn4ncccc34)n2)C1 — remaining binding (binding; 1 µM): 100%
c1cncc(-c2cccc(Nc3nccc(NC4CCCCC4)n3)c2)c1 — remaining binding (binding, competition with immobilised ligand; 10 µM): 90%
FC(F)(F)Oc1cccc(-c2cnc3ccc(-c4ccncc4)nn23)c1 — remaining binding (cell-free assay, competition with immobilised ligand; 5 µM): 68%
O=C(NCCCN1CCOCC1)c1ccc(Nc2ncc(Cl)c(-c3ccc(Cl)s3)n2)cc1 — remaining binding (binding, competition with immobilised ligand; 1 µM): 37%
CNCc1ccccc1-c1csc([C@H](C)Nc2nc(C)nc3cc(OC)c(OC)cc23)c1 — remaining binding (cell-free assay, competition with immobilised ligand; 1 µM): 100%
O=C(NCCCN1CCOCC1)c1ccc(Nc2nccc(-c3cc4ccccc4s3)n2)cc1 — remaining binding (binding, competition with immobilised ligand; 1 µM): 100%
Cc1cnn2ncc(-c3ccnc(N(C)C)n3)c2c1 — remaining binding (binding; 1 µM): 91%
CNC(=O)[C@@H]1CC[C@@H](n2c(-c3ccc4cnccc4c3)nc3ccc(C(=O)NCc4cccc(C(N)=O)c4)cc32)C1 — remaining binding (binding, competition with immobilised ligand; 1 µM): 100%
O=C(N[C@H]1CCCCC/C=C\C2C[C@@]2(C(=O)O)NC(=O)[C@@H]2C[C@@H](Oc3ccncc3)CN2C1=O)OC1CCCC1 (stereo partly drawn) — remaining binding (binding, competition with immobilised ligand; 1 µM): 91%
COc1ncc2cc3ccccc3nc2c1C#N — remaining binding (cell-free assay, competition with immobilised ligand; 5 µM): 99%
CCOC(=O)c1cc2cc(-c3cc(C(=O)NCc4ccc(C(=O)O)cc4)nn3C)ccc2[nH]1 — remaining binding (cell-free assay, competition with immobilised ligand; 0.1 µM): 100%
C[C@@H]1CCN(c2nccc(-c3cnn4ncccc34)n2)C1 — remaining binding (binding; 1 µM): 100%
CN(C(=O)c1ccccc1)c1cc(N(C)c2ccc3c(c2)CCc2ccc(C(=O)NCCN4CCOCC4)cc2C3=O)ccc1F — remaining binding (cell-free assay, competition with immobilised ligand; 1 µM): 100%
c1cnn2ncc(-c3ccnc(N4CCC45COC5)n3)c2c1 — remaining binding (binding; 1 µM): 88%
